An excerpt weighted towards active compounds, which were near 2.3% of everything screened.
LMPTP inh – LMPTP phosphatase inhibitors, primary screen, biochemical, fluorescence intensity, uHTS. 360,000 compounds, 0.22% hits. inhibition, % at 20 µM. recombinant LMPTP-A, OMFP fluorogenic substrate. Low molecular weight phosphotyrosine protein phosphatase (Homo sapiens), P24666;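 active = compounds that cut the enzyme signal by at least half of the control window in the single-dose screen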
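Assay system: LMPTP-A phosphatase enzyme | Input: 0.625 nM enzyme | Also added: Fluorogenic phosphatase substrate OMFP at 400 µM final | Compound dosing: One test concentration per compound, 20 µM, with 3% DMSO overall | Schedule: 50 min enzyme reaction at room temperature, protected from light | Signal: Fluorescence intensity | Benchmarks: no-enzyme and uninhibited controls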
STEP block – STEP phosphatase inhibitors, primary screen, biochemical, fluorescence intensity, uHTS | inhibition, % at 20 µM | recombinant STEP, OMFP fluorogenic substrate | 360,000 compounds, 0.25% hits;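 active = inhibition at 20 µM, scaled per plate between control wells, above about 37%, limit read from the data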
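Material: STEP (striatal-enriched tyrosine phosphatase) enzyme, cell-free; Compound dosing: 20 µM single dose in 1% DMSO; Technique: fluorescence read at 480 nm ex / 540 nm em; Times: reaction 20 min, ambient temperature; Medium: 50 mM Bis-Tris pH 6.0 with 2.5 mM DTT and 0.005% Tween 20; Also added: OMFP at 25 µM.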
SUMO1-SIM PPI – modulators of SUMO1 protein-protein interactions, primary screen, biochemical, uHTS; Small ubiquitin-related modifier 1 (Homo sapiens), P63165; SUMO1 binding to a labelled peptide, TR-FRET, 1 h; inhibition, % at 20 µM; 360,000 compounds, 0.33% hits; in the data active = inhibition above about 37%
DNMT1 block – human DNMT1 methyltransferase inhibitors, primary screen, biochemical, molecular beacon, fluorescence, HinP1I cleavage, uHTS; 360,000 compounds, 0.83% hits; AID 588458, 2011; inhibition (reported as % activation of signal), % at 10 µM; DNA (cytosine-5)-methyltransferase 1 (Homo sapiens), P26358; in the data active = inhibition above about 50%
Target sequence (P26358 504-1616 limits assumed): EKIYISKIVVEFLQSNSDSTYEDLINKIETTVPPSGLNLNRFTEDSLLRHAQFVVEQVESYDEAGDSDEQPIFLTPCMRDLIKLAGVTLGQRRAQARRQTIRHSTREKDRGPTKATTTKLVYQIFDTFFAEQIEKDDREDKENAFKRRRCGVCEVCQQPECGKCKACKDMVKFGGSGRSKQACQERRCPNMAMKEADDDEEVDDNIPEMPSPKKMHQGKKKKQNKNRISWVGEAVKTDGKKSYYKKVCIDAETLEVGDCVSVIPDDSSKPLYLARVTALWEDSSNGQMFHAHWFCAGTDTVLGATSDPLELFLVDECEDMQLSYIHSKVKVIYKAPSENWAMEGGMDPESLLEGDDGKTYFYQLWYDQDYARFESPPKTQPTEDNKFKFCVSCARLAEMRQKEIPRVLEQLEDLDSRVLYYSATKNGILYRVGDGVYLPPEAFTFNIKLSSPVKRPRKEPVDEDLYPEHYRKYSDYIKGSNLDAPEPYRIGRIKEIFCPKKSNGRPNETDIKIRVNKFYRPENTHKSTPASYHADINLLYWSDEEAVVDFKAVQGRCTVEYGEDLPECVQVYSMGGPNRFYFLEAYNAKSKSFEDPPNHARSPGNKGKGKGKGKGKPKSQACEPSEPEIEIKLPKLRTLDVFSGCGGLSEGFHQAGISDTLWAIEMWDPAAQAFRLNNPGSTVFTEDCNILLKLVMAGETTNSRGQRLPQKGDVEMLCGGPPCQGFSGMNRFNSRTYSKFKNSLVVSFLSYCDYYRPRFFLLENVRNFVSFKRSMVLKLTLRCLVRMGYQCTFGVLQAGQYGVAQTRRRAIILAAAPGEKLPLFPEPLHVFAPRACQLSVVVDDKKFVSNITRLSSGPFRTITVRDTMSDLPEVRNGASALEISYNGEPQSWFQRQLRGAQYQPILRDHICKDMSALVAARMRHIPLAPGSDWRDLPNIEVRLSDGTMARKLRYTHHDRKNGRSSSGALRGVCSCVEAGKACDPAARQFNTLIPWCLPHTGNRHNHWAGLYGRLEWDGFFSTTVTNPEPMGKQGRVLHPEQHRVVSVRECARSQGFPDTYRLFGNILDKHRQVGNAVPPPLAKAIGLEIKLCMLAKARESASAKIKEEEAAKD
Rpn11 inh – Rpn11 (PSMD14) deubiquitinase inhibitors, primary screen, biochemical, fluorescence polarization, uHTS; 26S proteasome non-ATPase regulatory subunit 14 (Homo sapiens), O00487; human 26S proteasome, Ub4-pepOG fluorescence polarization; 20S core pre-blocked with epoxomicin; inhibition, % at 20 µM; 360,000 compounds, 0.59% hits;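 active = inhibition at 20 µM, scaled to each plate's controls, above about 33%, limit read from the data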
Scp1 inh – Scp-1 phosphatase inhibitors, primary screen, biochemical, colorimetric, uHTS; 340,000 compounds, 0.88% hits; Recombinant Scp1, phosphopeptide, malachite green phosphate absorbance; Carboxy-terminal domain RNA polymerase II polypeptide A small phosphatase 1 (Homo …; inhibition, % at 20 µM; AID 493091, 2011;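 active = inhibition above about 50% at 20 µM, limit read from the data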
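Test system: SCP-1 phosphatase catalytic domain, residues 76-261 | Compound dosing: One concentration, 20 µM, with 1.0% DMSO | Schedule: 45 min room-temperature reaction, 5 min colour, 30 min stabiliser | Detection: Absorbance at 630 nm | Read-out basis: % inhibition of SCP-1 phosphate liberation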
Of the large screens only hits and unclear results are named; the others gave an inactive call; ! = not confirmed by another sample.

O=C(Nc1c[nH]c(=O)[nH]c1=O)c1cc([N+](=O)[O-])cc([N+](=O)[O-])c1	none
O=C(O)c1cc(Cl)c2c(c1)[C@@H]1C=CC[C@@H]1[C@H](c1ccc(S(=O)(=O)N3CCOCC3)cc1)N2	SUMO1-SIM PPI 41.8
CCOC(=O)N1CCN(C(=O)Cn2ccc3c(OC)cccc3c2=O)CC1	none
CC(=O)NC1(C(F)(F)F)NC(=O)N(CCc2ccccc2)C1=O (configuration not stated)	SUMO1-SIM PPI 44
O=C(CSc1ccccn1)Nc1nonc1[N+](=O)[O-]	none
O=C(O)c1cccc2c1C(=O)c1ccccc1C2=O	none
CCOc1cc(N2CCOCC2)c(OCC)cc1NC(=O)COC(=O)c1ccc([N+](=O)[O-])o1	none
CCn1cc(C(=O)O)c(=O)c2cc(F)c(N3CCN(C(=S)NC(=O)c4c(OC)cccc4OC)CC3)cc21	LMPTP inh 65.2
O=C(Nc1cccc(S(=O)(=O)N2CCCCCC2)c1)c1ccc2c(c1)OCO2	none
Nc1ccc(O)c2c1C(=O)c1ccccc1C2=O	LMPTP inh 73, STEP block 37, DNMT1 block 89, Scp1 inh 80
O=C(/C=C/c1ccco1)Nc1cccc2cccnc12	LMPTP inh 50.1, DNMT1 block 63.4
CC[N+](C)(CC)CCOC(=O)C(O)(c1ccccc1)C1CCCCC1 (configuration not stated)	none
CC(C)Nc1ncnc2c1cnn2-c1ccc(Cl)cc1	DNMT1 block 86
CC1CCN(C(=O)C2CCN(S(=O)(=O)c3cc(Cl)ccc3Cl)CC2)CC1	none
O=C(Nc1cc(S(=O)(=O)Nc2ccccc2Cl)ccc1O)c1sc2cc(Cl)ccc2c1Cl	none
CCn1cc(C(=O)O)c(=O)c2cc(F)c(N3CCN(C(=S)NC(=O)c4ccc(F)cc4)CC3)cc21	LMPTP inh 67.6
Cc1cccc(NC(=O)CCNS(=O)(=O)c2ccc3[nH]c(=O)oc3c2)c1	none
Cc1ccc(-c2[nH]c3cc(C(=O)NCCCn4ccnc4)ccc3c(=O)c2O)cc1	LMPTP inh 50.8
O=C(NCC(=O)N(Cc1cccs1)C(C(=O)NC1CCCC1)c1cccnc1)c1ccco1 (configuration not stated)	none
Cc1cc(N2CCN(C(C(=O)NC3CCCC3)c3ccco3)CC2)c2ccccc2n1 (configuration not stated)	LMPTP inh 56.5 (no result: STEP block, DNMT1 block, Rpn11 inh, Scp1 inh)
Cc1ccc(S(=O)(=O)NC(=O)C2(C)CCN2C(=O)c2ccc(C(F)(F)F)nc2C)cc1 (configuration not stated)	none (no result: Scp1 inh)
CCCCCCCc1c(O)nc(SCC(=O)O)[nH]c1=O	none
CC(=O)NC(NC(C)=O)c1ccc(N(C)C)cc1	Scp1 inh 52
CC(C)Cn1c(=O)c(CCC(=O)Nc2ccc(N3CCOCC3)cc2)nc2cc(Cl)ccc21	none
Cc1cc(N)c2cc(NC(=O)/C=C/c3ccccc3Cl)ccc2n1	SUMO1-SIM PPI 89, DNMT1 block 53, Rpn11 inh 136
Cc1cc(C(C)(C)C)cc(C)c1Cn1c2[n+](c3ccc(C(F)(F)F)cc31)CCCCC2	Scp1 inh 66.1
CCCOc1ccc(C(=O)NCCC(=O)NCCCC(=O)O)cc1	none
O=C(Cc1cccc(F)c1)N1CCOCC1	none
Cc1ccc2nc(-c3ccc4c(c3)NC(=O)CO4)cn2c1	LMPTP inh 73
N#C/C(=C\c1ccc(-c2ccc(C(=O)O)cc2)o1)c1nc2ccccc2[nH]1	STEP block 60.3, Scp1 inh 56.9 (not shown: Rpn11 inh)
O=C(Cc1cccs1)Nc1ccc(-c2nnn(CC(=O)N3CCOCC3)n2)cc1	Scp1 inh 79 (no result: LMPTP inh, STEP block, SUMO1-SIM PPI, DNMT1 block, Rpn11 inh)
CN(C)c1ccc(N=Nc2ccc(S(N)(=O)=O)cc2)cc1	LMPTP inh 53.0, STEP block 93.9
C#C[C@]1(O)CCC2C3CCC4=Cc5oncc5CC4(C)C3CCC21C (some centres not stated)	none
NC(=O)c1c(NC(=O)COC(=O)c2ccc(S(=O)(=O)Nc3ccccc3)cc2)sc2c1CCCC2	none
O=C(Nc1ccc(S(=O)(=O)N2CCCC2)cc1)C1CC(=O)N(c2ccc(F)cc2)C1 (configuration not stated)	none
COc1cccc(CNc2ccc(S(=O)(=O)Nc3nccs3)cc2)c1O	SUMO1-SIM PPI 37.6
COc1ccccc1-c1sc2cc3c(cc2c1-c1ccc2c(c1)OCO2)OCO3	Scp1 inh 68.5
Cn1ncc2c(=O)[nH]nnc21	none
CC(=O)N1CCOc2ccc(S(=O)(=O)NC(C)c3ccccc3)cc21 (configuration not stated)	none
NC(=O)c1ccc2c(=O)n3c(-c4cc(Cl)c(N)c(Cl)c4)csc3nc2c1	SUMO1-SIM PPI 56
COc1cc(/C=C2\SC(=S)N(NC(=O)c3cccc(O)c3)C2=O)ccc1O	none (not shown: Rpn11 inh)
COc1cc(/C=N/NC(=O)c2nnn(-c3nonc3N)c2-c2cccs2)ccc1O	none
O=S(=O)(Nc1ccc(O)c2ncccc12)c1ccccc1F	DNMT1 block 58.7 (no result: Scp1 inh)
C#CCOCCOCCOCCNc1nc(N2CCN(C(=O)CCCCCCCCCCNC(=O)[C@H]([C@@H](C)CC)n3cc(CCCCCN)nn3)CC2)nc(N2CCN(C(=O)CCCCCCCCCCNC(=O)[C@@H]([C@H](C)O)n3cc(C)nn3)CC2)n1	Rpn11 inh 45.4
CCc1nc(SCC(=O)O)c(C#N)c2c1CCCC2	none
Cc1cc(C)nc(/N=C(\N)Nc2ccc(C(C)C)cc2)n1	none
CC1CCN(c2ccc3c(c2)S(=O)(=O)c2cccc(C(=O)NCc4ccc(F)cc4)c2C3=O)CC1	none
CC(C)NC(=O)c1sc2nc(-c3cccs3)cc(-c3cccs3)c2c1N	none (no result: LMPTP inh, STEP block, SUMO1-SIM PPI, DNMT1 block, Rpn11 inh)
